Laboratory results: ChEMBL document CHEMBL4028832, “Design and synthesis of 1,2,3-triazolo-phenanthrene hybrids as cytotoxic agents” (Bioorg Med Chem Lett, 2017)
Values belong to the molecule of their own block, whether it stands above or below them. Calls of active or inactive are those of the source. The calls are words filed in the database; no cut-off is given here.

Legend:
Bos taurus = species: Bos taurus; assay: Binding affinity to calf thymus DNA assessed as increase in viscosity at 5 uM by Rolling-ball viscometric method
DU-145 [1] = assay: Induction of apoptosis in human DU145 cells assessed as loss of mitochondrial membrane potential after 24 hrs by JC1 staining-based fluorescence microscopic method; format: functional, cell-based
Summary of the method: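 DU145 cells were treated at 2, 4 and 8 µM for 24 h and stained with JC-1. Orange aggregates mark polarised mitochondria and green monomers mark depolarised ones, imaged by fluorescence. JC-1 aggregate intensity was quantified by spectrofluorometry.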

DU-145 [2] = assay: Cell cycle arrest in human DU145 cells assessed as accumulation at S phase at 8 uM after 24 hrs by propidium iodide staining based FACS analysis (reference value: 7.93%); format: functional
DU-145 [3] = assay: Cell cycle arrest in human DU145 cells assessed as accumulation at G0/G1 phase at 2 uM after 24 hrs by propidium iodide staining based FACS analysis (reference value: 64.1%); format: functional
DU-145 [4] = assay: Cell cycle arrest in human DU145 cells assessed as accumulation at G2/M phase at 8 uM after 24 hrs by propidium iodide staining based FACS analysis (reference value: 16.38%); format: functional
DU-145 [5] = assay: Cell cycle arrest in human DU145 cells assessed as accumulation at G2/M phase at 1 uM after 24 hrs by propidium iodide staining based FACS analysis (reference value: 16.38%); format: functional
DU-145 [6] = assay: Cell cycle arrest in human DU145 cells assessed as accumulation at S phase at 4 uM after 24 hrs by propidium iodide staining based FACS analysis (reference value: 7.93%); format: functional
MDA-MB-231 = assay: Cytotoxicity against human MDA-MB-231 cells after 48 hrs by MTT assay; format: functional, cell-based; conditions: MDA-MB-231, 48 h
Summary of the method: (§1)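 The human cancer lines and mouse 4T1 breast cells were treated with compound for 48 h and assessed by MTT assay. IC50 is the concentration giving 50% inhibition. 5-Fluorouracil served as the MTT standard.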

MDA-MB-453 = assay: Cytotoxicity against human MDA-MB-453 cells after 48 hrs by MTT assay; format: functional, cell-based; conditions: MDA-MB-453, 48 h; summary of the method: as §1
DU-145 [7] = assay: Cell cycle arrest in human DU145 cells assessed as accumulation at G0/G1 phase at 8 uM after 24 hrs by propidium iodide staining based FACS analysis (reference value: 64.1%); format: functional
DU-145 [8] = assay: Induction of apoptosis in human DU145 cells assessed as cell detachment at 2 to 8 uM after 48 hrs by phase contrast microscopic method; format: functional, cell-based
Summary of the method: (§2)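 Phase-contrast microscopy of DU145 cells treated at 2, 4 and 8 µM. Images were captured and scored against untreated control for cell detachment and nuclear shrinkage.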

HGC-27 = assay: Cytotoxicity against human HGC27 cells after 48 hrs by MTT assay; format: functional, cell-based; conditions: HGC-27, 48 h; summary of the method: as §1
DU-145 [9] = assay: Cell cycle arrest in human DU145 cells assessed as accumulation at G2/M phase at 2 uM after 24 hrs by propidium iodide staining based FACS analysis (reference value: 16.38%); format: functional
A549 = assay: Cytotoxicity against human A549 cells after 48 hrs by MTT assay; format: functional, cell-based; conditions: A549, 48 h; summary of the method: as §1
DU-145 [10] = assay: Induction of apoptosis in human DU145 cells assessed as increase in intracellular reactive oxygen species after 6 hrs by DCFDA dye based spectrofluorometeric method; format: functional, cell-based
Summary of the method: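 Intracellular ROS in DU145 cells was measured by DCFDA fluorescence after 6 h of treatment at several doses. Comparators were N-acetyl cysteine pretreatment before compound and H2O2-treated cells. Values are mean ± SD of three independent experiments.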

DU-145 [11] = assay: Induction of apoptosis in human DU145 cells assessed as chromatin condensation at 8 uM after 48 hrs by acridine orange/ethidium bromide staining-based fluorescence microscopic analysis; format: functional, cell-based
Summary of the method: (§3)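 Treated DU145 cells were double-stained with acridine orange and ethidium bromide and imaged by fluorescence microscopy. Acridine orange stains intact nuclei green; ethidium bromide stains nuclei of membrane-compromised cells red. Cells were scored for blebbing, chromatin condensation, shrinkage and apoptotic bodies versus control.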

DU-145 [12] = assay: Cell cycle arrest in human DU145 cells assessed as increase in accumulation at G0/G1 phase after 24 hrs by propidium iodide staining based FACS analysis; format: functional
DU-145 [13] = assay: Induction of apoptosis in human DU145 cells assessed as horse shoe shaped nuclei at 2 to 8 uM after 24 hrs by DAPI staining based fluorescence microscopic method
BT-549 = assay: Cytotoxicity against human BT549 cells after 48 hrs by MTT assay; format: functional, cell-based; conditions: BT-549, 48 h; summary of the method: as §1
DU-145 [14] = assay: Cell cycle arrest in human DU145 cells assessed as accumulation at S phase at 2 uM after 24 hrs by propidium iodide staining based FACS analysis (reference value: 7.93%); format: functional
DU-145 [15] = assay: Induction of apoptosis in human DU145 cells assessed as apoptotic body formation at 8 uM after 48 hrs by acridine orange/ethidium bromide staining-based fluorescence microscopic analysis; format: functional, cell-based; summary of the method: as §3
PC-3 = assay: Cytotoxicity against human PC3 cells after 48 hrs by MTT assay; format: functional, cell-based; conditions: PC-3, 48 h; summary of the method: as §1
DU-145 [16] = assay: Induction of apoptosis in human DU145 cells assessed as formation of condensed nuclei at 2 to 8 uM after 24 hrs by DAPI staining based fluorescence microscopic method
HeLa = assay: Cytotoxicity against human HeLa cells after 48 hrs by MTT assay; format: functional, cell-based; summary of the method: as §1
DU-145 [17] = assay: Induction of apoptosis in human DU145 cells assessed as membrane blebbing at 8 uM after 48 hrs by acridine orange/ethidium bromide staining-based fluorescence microscopic analysis; format: functional, cell-based; summary of the method: as §3
DU-145 [18] = assay: Cell cycle arrest in human DU145 cells assessed as accumulation at G0/G1 phase at 1 uM after 24 hrs by propidium iodide staining based FACS analysis (reference value: 64.1%); format: functional
DU-145 [19] = assay: Cell cycle arrest in human DU145 cells assessed as accumulation at S phase at 1 uM after 24 hrs by propidium iodide staining based FACS analysis (reference value: 7.93%); format: functional
DU-145 [20] = assay: Cell cycle arrest in human DU145 cells assessed as accumulation at G0/G1 phase at 4 uM after 24 hrs by propidium iodide staining based FACS analysis (reference value: 64.1%); format: functional
DU-145 [21] = assay: Cell cycle arrest in human DU145 cells assessed as accumulation at G2/M phase at 4 uM after 24 hrs by propidium iodide staining based FACS analysis (reference value: 16.38%); format: functional
4T1 = assay: Cytotoxicity against mouse 4T1 cells after 48 hrs by MTT assay; format: functional, cell-based; conditions: 4T1, 48 h; summary of the method: as §1
DU-145 [22] = assay: Cytotoxicity against human DU145 cells after 48 hrs by MTT assay; format: functional, cell-based; conditions: DU-145, 48 h; summary of the method: as §1
DU-145 [23] = assay: Induction of apoptosis in human DU145 cells assessed as nuclear shrinkage at 2 to 8 uM after 48 hrs by phase contrast microscopic method; format: functional, cell-based; summary of the method: as §2
DU-145 [24] = assay: Induction of apoptosis in human DU145 cells assessed as cell shrinkage at 8 uM after 48 hrs by acridine orange/ethidium bromide staining-based fluorescence microscopic analysis; format: functional; summary of the method: as §3

Activity (Bos taurus): Active
Compound: COc1cc2cc(Cn3cc(CN4C(=O)c5cccc6cccc(c56)C4=O)nn3)c3cc(OC)c(OC)cc3c2cc1OC
Activity (DU-145 [1]): Dose-dependent effect | Activity (DU-145 [2]): 1.91% | Activity (DU-145 [3]): 73.32% | Activity (DU-145 [4]): 7.64% | Activity (DU-145 [5]): 20.46% | Activity (DU-145 [6]): 5.37% | IC50 (MDA-MB-231): 4.2 µM | IC50 (MDA-MB-453): 5.1 µM | Activity (DU-145 [7]): 88.62% | Activity (DU-145 [8]): Active | IC50 (HGC-27): 5.1 µM | Activity (DU-145 [9]): 16.71% | IC50 (A549): > 20 µM | Activity (DU-145 [10]): Dose-dependent effect | Activity (DU-145 [11]): Active | Activity (DU-145 [12]): Dose-dependent effect | Activity (DU-145 [13]): Active | IC50 (BT-549): 3.7 µM | Activity (DU-145 [14]): 6.37% | Activity (DU-145 [15]): Active | IC50 (PC-3): 8.5 µM | Activity (DU-145 [16]): Active | IC50 (HeLa): 2.9 µM | Activity (DU-145 [17]): Active | Activity (DU-145 [18]): 71.1% | Activity (DU-145 [19]): 4.4% | Activity (DU-145 [20]): 80.37% | Activity (DU-145 [21]): 11.7% | IC50 (4T1): 4.2 µM | IC50 (DU-145 [22]): 1.5 µM | Activity (DU-145 [23]): Active | Activity (DU-145 [24]): Active

Compound: COc1cc2cc(Cn3cc(COc4ccc(Br)cc4)nn3)c3cc(OC)c(OC)cc3c2cc1OC
IC50 (MDA-MB-231): > 20 µM | IC50 (MDA-MB-453): > 20 µM | IC50 (HGC-27): 3.9 µM | IC50 (A549): > 20 µM | IC50 (BT-549): > 20 µM | IC50 (PC-3): > 20 µM | IC50 (HeLa): 3.8 µM | IC50 (4T1): > 20 µM | IC50 (DU-145 [22]): > 20 µM

Compound: COc1cc2cc(Cn3cc(COc4c(Br)cccc4Br)nn3)c3cc(OC)c(OC)cc3c2cc1OC
IC50 (MDA-MB-231): > 20 µM | IC50 (MDA-MB-453): > 20 µM | IC50 (HGC-27): 3.6 µM | IC50 (A549): > 20 µM | IC50 (BT-549): > 20 µM | IC50 (PC-3): 14.1 µM | IC50 (HeLa): 5.15 µM | IC50 (4T1): 7.4 µM | IC50 (DU-145 [22]): > 20 µM

Compound: COc1cc2cc(Cn3cc(CN4C(=O)c5ccccc5C4=O)nn3)c3cc(OC)c(OC)cc3c2cc1OC
IC50 (MDA-MB-231): 11.8 µM | IC50 (MDA-MB-453): > 20 µM | IC50 (HGC-27): 7.5 µM | IC50 (A549): > 20 µM | IC50 (BT-549): > 20 µM | IC50 (PC-3): 7.6 µM | IC50 (HeLa): 12.6 µM | IC50 (4T1): 11.3 µM | IC50 (DU-145 [22]): 2.6 µM
